This note sets out measurements from ChEMBL document CHEMBL4665898, “Semisynthetic Analogs of the Antibiotic Fidaxomicin-Design, Synthesis, and Biological Evaluation” (ACS Med Chem Lett, 2020).

Data set [1] relates to Clostridioides difficile. The experiment in a line: Antibacterial activity against Clostridium difficile under anaerobic condition by CLSI-based broth microdilution assay. In kind it is functional. In a few lines: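 Isolates streaked on Brucella agar with hemin, vitamin K and 5% sheep blood, anaerobic 35–37°C, 44–48 h. CLSI broth microdilution in Brucella broth with hemin, vitamin K, 5% laked horse blood. Test agents in DMSO, 2-fold series, 16–0.015 µg/mL. Inoculum from a 0.5 McFarland suspension diluted 1:10. Incubated anaerobically 35–37°C, read at 46 h; MIC = lowest concentration inhibiting visible growth.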
Background: Broth dilution looks for growth in wells or tubes with falling amounts of substance.

In data set [2] the test system is Clostridioides difficile. The data set is described as follows: Antibacterial activity against Clostridium difficile ATCC 43255 incubated for 46 hrs in anaerobic condition by CLSI-based broth microdilution assay. The format is functional.
Data set [3] concerns Clostridioides difficile. The data set is described as follows: Antibacterial activity against Clostridium difficile 8260 incubated for 46 hrs in anaerobic condition by CLSI-based broth microdilution assay. In kind it is functional.
Data set [4] deals with Clostridioides difficile. The data set is described as follows: Antibacterial activity against Clostridium difficile 5680 incubated for 46 hrs in anaerobic condition by CLSI-based broth microdilution assay. The format is functional.
For data set [5], the system named is Clostridioides difficile. The experiment in a line: Antibacterial activity against Clostridium difficile 8282 incubated for 46 hrs in anaerobic condition by CLSI-based broth microdilution assay. The format is functional.
The nature of data set [6]: Aqueous solubility of the compound in phosphate buffer at pH 7 after 5 hrs by UHPLC analysis. In kind it is physicochemical. In a few lines:
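Solid added to 1.0 mL pH 7 phosphate buffer containing 50 µg/mL caffeine internal standard until saturated. Stirred 5 h at room temperature, passed through a 0.22 µm filter, then run on C18 UHPLC with a water/MeCN + 0.1 % HCOOH gradient. Analyte/IS peak-area ratio was converted to concentration using a linear calibration from MeOH standards at 50–500 µg/mL.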

In data set [7] the test system is Clostridioides difficile. The experiment in a line: Antibacterial activity against Clostridium difficile BAA-1805 incubated for 46 hrs in anaerobic condition by CLSI-based broth microdilution assay. The format is functional.
Data set [8] has as its system Staphylococcus aureus. The data set is described as follows: Antibacterial activity against Staphylococcus aureus ATCC 29213 incubated overnight by broth dilution method. In kind it is functional. The procedure, abridged: (§1)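 Strains pre-grown overnight at 37 °C on Mueller Hinton II agar; CLSI broth dilution, inoculum about 7.5 × 10^5 CFU/well. Compounds taken from 1.0 mg/mL stocks in 50 % methanol/H2O, diluted in H2O as 2-fold series. Plates held at 37 °C overnight; MIC read visually as lowest concentration with no growth.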

In data set [9] the test system is Clostridioides difficile. The experiment in a line: Antibacterial activity against Clostridium difficile 8290 incubated for 46 hrs in anaerobic condition by CLSI-based broth microdilution assay. The format is functional.
Data set [10] concerns Clostridioides difficile. The data set is described as follows: Antibacterial activity against Clostridium difficile BAA-1875 incubated for 46 hrs in anaerobic condition by CLSI-based broth microdilution assay. In kind it is functional.
Data set [11] has as its system Mycobacterium tuberculosis. The data set is described as follows: Antimycobacterial activity against recombinant Mycobacterium tuberculosis H37Rv expressed in green fluorescence protein by measuring increase in fluorescence after 10 days in presence of middlebrook 7H9/OADC medium by GFP reporter gene assay. The format is functional. Conditions: 240 h, time 10 day. For orientation: Reporter assays use an easily measured gene product as a stand-in for the process of interest.

Data set [12] concerns Clostridioides difficile. The experiment in a line: Antibacterial activity against Clostridium difficile ATCC 700057 incubated for 46 hrs in anaerobic condition by CLSI-based broth microdilution assay. In kind it is functional.
Data set [13] has as its system Clostridioides difficile. The data set is described as follows: Antibacterial activity against Clostridium difficile 8264 incubated for 46 hrs in anaerobic condition by CLSI-based broth microdilution assay. In kind it is functional.
The test system of data set [14] is Clostridioides difficile. The experiment in a line: Antibacterial activity against Clostridium difficile incubated for 48 hrs by microbroth dilution method. In kind it is functional. In a few lines:
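Per CLSI, anaerobic broth microdilution in Brucella broth with hemin, vitamin K and 5% laked horse blood. Isolates pre-grown anaerobically on supplemented Brucella blood agar, 35–37 °C, 44–48 h. Inoculum at 0.5 McFarland, diluted 1:10. 2-fold drug series from DMSO, 16–0.015 µg/mL. Incubated anaerobically at 35–37 °C and read at 46 h. MIC is the lowest concentration inhibiting visible growth.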

Data set [15] concerns Staphylococcus aureus. The experiment in a line: Antibacterial activity against Staphylococcus aureus by CLSI-based broth microdilution method. In kind it is functional. The procedure, abridged: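 S. aureus ATCC29213 grown overnight at 37 °C on MH II agar. MIC by CLSI broth dilution at about 7.5 × 10^5 CFU/well. Compounds diluted 2-fold in water from 1.0 mg/mL stocks in 50% methanol. Plates incubated overnight at 37 °C. MIC is the lowest concentration with no growth, read by eye.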

Data set [16] deals with Clostridioides difficile. The experiment in a line: Antibacterial activity against Clostridium difficile ATCC 9689 incubated for 46 hrs in anaerobic condition by CLSI-based broth microdilution assay. The format is functional. The following applies: ATCC 9689 = DSM 1296.
In another data set the test system is Bacillus subtilis. The experiment in a line: Antibacterial activity against Bacillus subtilis DSM3256 incubated overnight by broth dilution method. In kind it is functional. In a few lines:
as §1

Values after ≈ are worked out from the molar mass of the structure shown.

As a reminder, the MIC is the smallest concentration in the dilution series that meets the test's criterion for growth inhibition. Read a low MIC as a more susceptible organism. In general, solubility refers to how much of the substance goes into solution per volume. What is called MIC90 is an inhibitory concentration at the 90% level, which refers to growth in some studies and to a panel of isolates in others. Take `CCc1c(Cl)c(O)c(Cl)c(O)c1C(=O)O[C@@H]1[C@@H](O)[C@@H](OC)[C@@H](OC/C2=C\C=C\C[C@H](O)/C(C)=C/[C@H](CC)[C@@H](O[C@@H]3OC(C)(C)[C@@H](OC(=O)C(C)C)[C@H](O)[C@@H]3O)/C(C)=C/C(C)=C/C[C@@H]([C@@H](C)O)OC2=O)O[C@H]1C`: the MIC against Clostridioides difficile [1] came out at 0.012 µg/mL (≈ 0.0113 µM); in the data set on Clostridioides difficile [2], 0.03 µg/mL (≈ 0.0284 µM); with Clostridioides difficile [3], 0.06 µg/mL (≈ 0.0567 µM); with Clostridioides difficile [4], 0.06 µg/mL (≈ 0.0567 µM); in the data set with Clostridioides difficile [5] it was 0.03 µg/mL (≈ 0.0284 µM); against Clostridioides difficile [7], 0.12 µg/mL (≈ 0.113 µM). For the same molecule, the MIC was 8 µg/mL (≈ 7.56 µM) in the data set with Staphylococcus aureus [8]; 0.03 µg/mL (≈ 0.0284 µM) in the data set with Clostridioides difficile [9]; 0.03 µg/mL (≈ 0.0284 µM) in the data set on Clostridioides difficile [10]; 0.03 µg/mL (≈ 0.0284 µM) with Clostridioides difficile [12]; 0.12 µg/mL (≈ 0.113 µM) with Clostridioides difficile [13]; 0.25 µg/mL (≈ 0.236 µM) with Clostridioides difficile [14]. The results for the MIC in the data set with Staphylococcus aureus [15], against Clostridioides difficile [16] and against Bacillus subtilis were 2 µg/mL (≈ 1.89 µM), at most 0.015 µg/mL and 8 µg/mL (≈ 7.56 µM), respectively. The concentration in solution in data set [6] (solubility at 5 h) was 84 µg/mL (≈ 79.4 µM). For the same molecule, in [11], the MIC90 was determined as 0.25 µg/mL.
With `CCc1c(Cl)c(OCC(=O)N2CCNCC2)c(Cl)c(O)c1C(=O)O[C@@H]1[C@@H](O)[C@@H](OC)[C@@H](OC/C2=C\C=C\C[C@H](O)/C(C)=C/[C@H](CC)[C@@H](O[C@@H]3OC(C)(C)[C@@H](OC(=O)C(C)C)[C@H](O)[C@@H]3O)/C(C)=C/C(C)=C/C[C@@H]([C@@H](C)O)OC2=O)O[C@H]1C`, the MIC with Clostridioides difficile [2] is 0.5 µg/mL (≈ 0.422 µM); in the data set on Clostridioides difficile [3], 0.03 µg/mL (≈ 0.0253 µM); with Clostridioides difficile [4], 0.5 µg/mL (≈ 0.422 µM); against Clostridioides difficile [5], 0.06 µg/mL (≈ 0.0507 µM); against Clostridioides difficile [7], 0.5 µg/mL (≈ 0.422 µM); in the data set with Staphylococcus aureus [8], over 64 µg/mL. In addition, the minimal inhibitory concentration (MIC) against Clostridioides difficile [9] was 0.25 µg/mL (≈ 0.211 µM); with Clostridioides difficile [10] it was 0.5 µg/mL (≈ 0.422 µM); with Clostridioides difficile [12], 0.25 µg/mL (≈ 0.211 µM); with Clostridioides difficile [13], 0.5 µg/mL (≈ 0.422 µM); against Clostridioides difficile [16], 0.03 µg/mL (≈ 0.0253 µM); against Bacillus subtilis it was over 64 µg/mL. The same molecule displayed a solubility at 5 h in [6] of 81 µg/mL (≈ 68.4 µM). For the same molecule, the MIC90 in data set [11] was 1 µg/mL.
